Results reported in ChEMBL document CHEMBL1649538 (2009).
≈ marks a conversion by molar mass, not a printed value.

Legend:
Format in all cases: functional
Staphylococcus aureus [1] = experiment: Antibacterial activity against methicillin-resistant Staphylococcus aureus by broth microdilution method
Staphylococcus aureus [2] = experiment: Antibacterial activity against methicillin-resistant Staphylococcus aureus L32 assessed as induction of biofilm eradication after 24 hrs by CLSI method
Procedure, shortened: (§1)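 Pin-lid biofilms were grown 24 h at 35°C in TSB with 1% glucose and 2% NaCl (7 log10 CFU/ml start), rinsed in PBS, and exposed 24 h at 35°C to serial antibiotic dilutions. Pin bacteria were dispersed by sonication and vortexing. Counts were plated in duplicate on TSA (detection limit 2.4 CFU/ml) or read as turbidity at 570 nm. Quadruplicate.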

Staphylococcus aureus [3] = experiment: Antibacterial activity against methicillin-susceptible Staphylococcus aureus L2 assessed as induction of biofilm eradication after 24 hrs by CLSI method; procedure, shortened: as §1
[4] = system: Staphylococcus epidermidis; experiment: Antibacterial activity against slime-negative Staphylococcus epidermidis M7 assessed as inhibition of biofilm formation after 24 hrs by CLSI method
Procedure, shortened: (§2)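 Modified Calgary pin-lid device. Inoculum of 7 log10 CFU/ml was prepared by direct colony suspension from 24-h TSA growth. Biofilm grew on pins for 24 h at 35°C on a rocking table in TSB with 1% glucose and 2% NaCl. Pins were rinsed three times in PBS and exposed 24 h at 35°C to serial antibiotic dilutions. MBIC is the last well without visible growth. Quadruplicate.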

Enterococcus faecalis [5] = experiment: Antibacterial activity against Enterococcus faecalis ATCC 29212 assessed as inhibition of biofilm formation after 24 hrs by CLSI method; procedure, shortened: as §2
Staphylococcus aureus [6] = experiment: Antibacterial activity against methicillin-susceptible Staphylococcus aureus L2 after 24 hrs by CLSI method; settings: L2, 24 h
Procedure, shortened: (§3)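 Conventional MIC determined in duplicate following CLSI dilution guidelines, with cultures incubated at 35°C.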

Staphylococcus aureus [7] = experiment: Antibacterial activity against Staphylococcus aureus ATCC 35556 after 24 hrs by CLSI method; settings: ATCC 35556, 24 h; procedure, shortened: as §3
Staphylococcus aureus [8] = experiment: Antibacterial activity against methicillin-susceptible Staphylococcus aureus L2 assessed as inhibition of biofilm formation after 24 hrs by CLSI method; procedure, shortened: as §2
Staphylococcus aureus [9] = experiment: Antibacterial activity against methicillin-resistant Staphylococcus aureus L32 after 24 hrs by CLSI method; settings: L32, 24 h; procedure, shortened: as §3
Staphylococcus aureus [10] = experiment: Antibacterial activity against Staphylococcus aureus ATCC 35556 assessed as induction of biofilm eradication after 24 hrs by CLSI method; procedure, shortened: as §1
[11] = system: Staphylococcus epidermidis; experiment: Antibacterial activity against Staphylococcus epidermidis RP62A assessed as inhibition of biofilm formation after 24 hrs by CLSI method; procedure, shortened: as §2
Enterococcus faecalis [12] = experiment: Antibacterial activity against Enterococcus faecalis ATCC 29212 after 24 hrs by CLSI method; settings: ATCC 29212, 24 h; procedure, shortened: as §3
Staphylococcus aureus [13] = experiment: Antibacterial activity against Staphylococcus aureus ATCC 35556 assessed as inhibition of biofilm formation after 24 hrs by CLSI method; procedure, shortened: as §2
[14] = system: Staphylococcus epidermidis; experiment: Antibacterial activity against Staphylococcus epidermidis RP62A assessed as induction of biofilm eradication after 24 hrs by CLSI method; procedure, shortened: as §1
[15] = system: Staphylococcus epidermidis; experiment: Antibacterial activity against Staphylococcus epidermidis RP62A after 24 hrs by CLSI method
Enterococcus faecalis [16] = experiment: Antibacterial activity against Enterococcus faecalis ATCC 29212 assessed as induction of biofilm eradication after 24 hrs by CLSI method; procedure, shortened: as §1
[17] = system: Staphylococcus epidermidis; experiment: Antibacterial activity against slime-negative Staphylococcus epidermidis M7 after 24 hrs by CLSI method; settings: M7, 24 h
Staphylococcus aureus [18] = experiment: Antibacterial activity against methicillin-resistant Staphylococcus aureus L83 after 24 hrs by CLSI method; settings: L83, 24 h; procedure, shortened: as §3
[19] = system: Staphylococcus epidermidis; experiment: Antibacterial activity against slime-negative Staphylococcus epidermidis M7 assessed as induction of biofilm eradication after 24 hrs by CLSI method; procedure, shortened: as §1
Staphylococcus aureus [20] = experiment: Antibacterial activity against methicillin-resistant Staphylococcus aureus L83 assessed as inhibition of biofilm formation after 24 hrs by CLSI method; procedure, shortened: as §2
Staphylococcus aureus [21] = experiment: Antibacterial activity against methicillin-resistant Staphylococcus aureus L32 assessed as inhibition of biofilm formation after 24 hrs by CLSI method; procedure, shortened: as §2
Staphylococcus aureus [22] = experiment: Antibacterial activity against methicillin-resistant Staphylococcus aureus L83 assessed as induction of biofilm eradication after 24 hrs by CLSI method; procedure, shortened: as §1

| SMILES | MBEC (Staphylococcus aureus [2]) [µg/mL] | MBEC (Staphylococcus aureus [3]) [µg/mL] | MBIC [4] [µg/mL] | MBIC (Enterococcus faecalis [5]) [µg/mL] | MBC (Staphylococcus aureus [6]) [µg/mL] | MBC (Staphylococcus aureus [7]) [µg/mL] | MBIC (Staphylococcus aureus [8]) [µg/mL] | MBC (Staphylococcus aureus [9]) [µg/mL] | MBEC (Staphylococcus aureus [10]) [µg/mL] | MBIC [11] [µg/mL] | MBC (Enterococcus faecalis [12]) [µg/mL] | MIC (Enterococcus faecalis [12]) [µg/mL] | MBIC (Staphylococcus aureus [13]) [µg/mL] | MBEC [14] [µg/mL] | MBC [15] [µg/mL] | MBEC (Enterococcus faecalis [16]) [µg/mL] | MBC (Staphylococcus aureus [18]) [µg/mL] | MBEC [19] [µg/mL] | also measured |
| --- | --- | --- | --- | --- | --- | --- | --- | --- | --- | --- | --- | --- | --- | --- | --- | --- | --- | --- | --- |
| CCCCCCCCCCNCCN[C@@]1(C)C[C@H](O[C@H]2[C@H](Oc3c4cc5cc3Oc3ccc(cc3Cl)[C@@H](O)[C@@H](NC(=O)[C@@H](CC(C)C)NC)C(=O)N[C@@H](CC(N)=O)C(=O)N[C@H]5C(=O)N[C@H]3C(=O)N[C@H](C(=O)N[C@H](C(=O)O)c5cc(O)c(CNCP(=O)(O)O)c(O)c5-c5cc3ccc5O)[C@H](O)c3ccc(c(Cl)c3)O4)O[C@H](CO)[C@@H](O)[C@@H]2O)O[C@@H](C)[C@H]1O [TELAVANCIN] | 2 | 1 | 0.5 | 1 | 0.125 (≈ 0.0712 µM) | 0.25 (≈ 0.142 µM) | 1 | 0.125 (≈ 0.0712 µM) | 0.125 | 0.5 | 1 (≈ 0.57 µM) | 0.25 (≈ 0.142 µM) | 0.25 | 1 | 0.125 (≈ 0.0712 µM) | 1 | 0.125 (≈ 0.0712 µM) | 0.5 | MIC (Staphylococcus aureus [1]): 0.06 µg/mL (≈ 0.0342 µM); MIC (Staphylococcus aureus [6]): 0.06 µg/mL (≈ 0.0342 µM); MIC (Staphylococcus aureus [7]): 0.06 µg/mL (≈ 0.0342 µM); MIC (Staphylococcus aureus [9]): 0.03 µg/mL (≈ 0.0171 µM); MIC [15]: 0.125 µg/mL (≈ 0.0712 µM); MBC [17]: 0.125 µg/mL (≈ 0.0712 µM); MIC [17]: 0.125 µg/mL (≈ 0.0712 µM); MIC (Staphylococcus aureus [18]): 0.06 µg/mL (≈ 0.0342 µM) |
| CN[C@H](CC(C)C)C(=O)N[C@H]1C(=O)N[C@@H](CC(N)=O)C(=O)N[C@H]2C(=O)N[C@H]3C(=O)N[C@H](C(=O)N[C@H](C(=O)O)c4cc(O)cc(O)c4-c4cc3ccc4O)[C@H](O)c3ccc(c(Cl)c3)Oc3cc2cc(c3O[C@@H]2O[C@H](CO)[C@@H](O)[C@H](O)[C@H]2O[C@H]2C[C@](C)(N)[C@H](O)[C@H](C)O2)Oc2ccc(cc2Cl)[C@H]1O [VANCOMYCIN] | >256 | >256 | 8 | 16 | 2 (≈ 1.38 µM) | 2 (≈ 1.38 µM) | 16 | 2 (≈ 1.38 µM) | >256 | 4 | 16 (≈ 11 µM) | 2 (≈ 1.38 µM) | 16 | 4 | 2 (≈ 1.38 µM) | >256 | 2 (≈ 1.38 µM) | 2 | MBIC (Staphylococcus aureus [20]): 4 µg/mL; MBIC (Staphylococcus aureus [21]): 8 µg/mL; MBEC (Staphylococcus aureus [22]): >256 µg/mL |
